Bounds are passed on as bounds.

What is called ED50 is the dose at which the effect has come halfway, by size or by number of responders. Higher therefore signals weaker potency. As usually defined, the pA2 is a measure of antagonist potency on a negative log scale. By Ki is commonly meant a dissociation constant, usually derived from enzyme kinetics or from competition with a known ligand.

Test [1] concerns Mus musculus. Kind of test: In vivo Antipsychotic activity was quantified by induction of catalepsy in mice. The format is functional. In outline:
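Male CD1 mice, 27 ± 3 g, 6-12 per group, tested 30 min after dosing. Forepaws placed on one horizontal wire, hindpaws on another 6 cm away and 2 cm lower. Holding the posture for more than 30 s scored as catalepsy. ED50 by Litchfield-Wilcoxon.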

A short description of test [2]: pA2 value was evaluated by measuring the inhibition of the 5-HT-induced contraction of rat aorta. The class given is functional, tissue-based. In outline: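 Thoracic aorta rings, denuded, from male 250-350-g Sprague-Dawley rats. Isometric force recorded after 60 min equilibration under 2 g load, then sensitized with 10 µM 5-HT for 8 min.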
The subject of test [3] is Mus musculus. The experiment in a line: In vivo Antipsychotic activity was quantified by inhibition of apomorphine-induced climbing(CL 95%) by mice. The format is functional. An outline of the steps:
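Male CD1 mice given test drug or vehicle, then 2 mg/kg apomorphine 30 min later. Housed singly in wire cylinders; 6 per dose, 12 controls. Climbing scored 0-2 every 10 min over 30 min. Scores at 20 and 30 min summed and averaged per group. ED50 from nonlinear curve fitting.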

Test [4] deals with T1, D(1A) dopamine receptor (Rattus norvegicus, UniProt P18901). Kind of test: In vitro ability to displace [3H]SCH-23390 binding from Dopamine receptor D1 in rat striatal membrane. The format is cell membranes. In outline: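 Striatal membranes from male Sprague-Dawley rats, washed in Tris-HCl with 5 mM EDTA. Resuspended at 1.00 mg wet weight/750 µL in 50 mM Tris-HCl pH 7.4 with 120 mM NaCl, 5 mM KCl, 2 mM CaCl2 and 1 mM MgCl2. [3H]SCH23390 competition in duplicate, 15 min at 37 °C, filtered. Nonspecific binding defined with 1 µM final SCH23390. Ki = IC50/(1 + D/Kd).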
T1 sequence (P18901 whole entry): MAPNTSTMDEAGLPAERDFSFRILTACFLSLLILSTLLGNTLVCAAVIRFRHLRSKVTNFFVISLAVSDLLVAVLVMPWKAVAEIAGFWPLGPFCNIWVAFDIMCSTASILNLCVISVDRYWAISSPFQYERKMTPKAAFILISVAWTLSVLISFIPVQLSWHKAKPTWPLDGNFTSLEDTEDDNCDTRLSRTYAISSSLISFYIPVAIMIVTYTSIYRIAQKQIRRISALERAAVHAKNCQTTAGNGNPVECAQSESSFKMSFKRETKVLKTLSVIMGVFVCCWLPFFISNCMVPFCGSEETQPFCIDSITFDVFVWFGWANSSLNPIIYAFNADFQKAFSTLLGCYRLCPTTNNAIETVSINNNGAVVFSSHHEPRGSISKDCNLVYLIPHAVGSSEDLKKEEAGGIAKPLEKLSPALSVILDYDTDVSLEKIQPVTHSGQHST

Test [5] addresses T2, 5-hydroxytryptamine receptor 2A (Rattus norvegicus, UniProt P14842). The experiment in a line: In vitro ability to displace [3H]ketanserin binding from 5-hydroxytryptamine 2A receptor in rat membrane.
In test [6] the target is T1, D(1A) dopamine receptor. The experiment in a line: In vitro ability to displace [3H]SCH-23390 binding from Dopamine 1 (D1) receptor in rat striatal membrane. The format is cell membranes.
For test [7], the target named is T2, 5-hydroxytryptamine receptor 2A. The experiment in a line: Compound was tested in vitro for its binding affinity towards 5-hydroxytryptamine 2A receptor from rat frontal cortex using [3H]-ketanserin as radioligand. The format is tissue-based. In outline:
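Frontal cortex from male 200-250-g Sprague-Dawley rats, homogenized in 0.32 M sucrose, then washed. Pellet incubated 15 min at 37 °C to strip endogenous 5-HT. Assay buffer Tris-HCl pH 8.07 with 4 mM CaCl2 and 0.1% ascorbic acid. [3H]ketanserin competition run in triplicate, 30 min at 37 °C, with GF/C filtration. Nonspecific binding defined with methysergide. Ki = IC50/(1 + D/Kd), with Kd taken from saturation binding.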

T2 sequence (P14842 whole entry): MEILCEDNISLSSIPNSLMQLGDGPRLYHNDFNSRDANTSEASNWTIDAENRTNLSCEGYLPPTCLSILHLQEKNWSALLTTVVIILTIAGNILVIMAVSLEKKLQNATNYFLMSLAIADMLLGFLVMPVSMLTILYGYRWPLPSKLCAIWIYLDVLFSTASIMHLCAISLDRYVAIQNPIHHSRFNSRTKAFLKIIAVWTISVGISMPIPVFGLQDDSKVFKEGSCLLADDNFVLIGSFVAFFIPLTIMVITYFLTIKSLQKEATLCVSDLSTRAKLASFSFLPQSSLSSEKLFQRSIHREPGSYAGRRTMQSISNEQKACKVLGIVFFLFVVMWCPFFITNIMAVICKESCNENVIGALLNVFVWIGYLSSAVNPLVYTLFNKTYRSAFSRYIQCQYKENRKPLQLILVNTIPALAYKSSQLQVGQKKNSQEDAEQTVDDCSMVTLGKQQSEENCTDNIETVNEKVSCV

With `Cl.O=C1CC(CN2CCC(C(=O)c3ccc(F)cc3)CC2)c2ccccc21` (stereo unspecified), the ED50 was over 4 mg/kg in the test on Mus musculus [1] and over 7 mg/kg in the test with Mus musculus [3]. In test [2], the pA2 came out at 8.13. For the same molecule, the Ki on D(1A) dopamine receptor [4] was 1550 nM; in test [5] it was 26.3 nM.
Regarding `CN1CCN(C2=Nc3cc(Cl)ccc3Nc3ccccc32)CC1` [CLOZAPINE], the ED50 in the test with Mus musculus [1] is over 50 mg/kg; with Mus musculus [3] it was 2.21 mg/kg.
With `COc1ccccc1N1CCN(CC2CC(=O)c3ccccc3C2)CC1` (stereo unspecified), in test [2], the pA2 worked out at 6.48. In test [5], this molecule had a Ki of 513 nM.
As to `Cl.O=C1CC(CN2CCC(C(=O)c3ccc(F)cc3)CC2)Cc2sccc21` (stereo unspecified), the ED50 is over 16 mg/kg in the test with Mus musculus [1] and 1.25 mg/kg with Mus musculus [3]. In test [2], this molecule returned a pA2 of 7.82. Besides, the Ki at D(1A) dopamine receptor [6] was 427 nM; in test [5], 57.5 nM.
On to `O=C(c1ccc(F)cc1)C1CCN(CCC2CCc3ccccc3C2=O)CC1` (stereo unspecified), for which the pA2 in test [2] worked out at 7.47.
In the case of `Cl.O=C(CCCN1CCN(CC2CC(=O)c3ccsc3C2)CC1)c1ccc(F)cc1` (stereo unspecified), the median effective dose (ED50) is over 2 mg/kg in the test with Mus musculus [1] and over 8 mg/kg with Mus musculus [3]. The molecule also showed a pA2 in test [2] of 7.79. Further, the Ki at D(1A) dopamine receptor [6] was 1350 nM; in test [5] it was 107 nM.
In the case of `Cc1nc2n(c(=O)c1CCN1CCC(c3noc4cc(F)ccc34)CC1)CCCC2` [RISPERIDONE], the ED50 was over 2 mg/kg in the test on Mus musculus [1] and 0.09 mg/kg in the test with Mus musculus [3].
On to `Cl.O=C(CCCN1CCN(CC2CC(=O)c3ccccc32)CC1)c1ccc(F)cc1` (stereo unspecified), for which the 50% effective dose (ED50) in the test on Mus musculus [1] and with Mus musculus [3] was over 8 mg/kg throughout. Further, the pA2 in test [2] was 7.2. In addition, the Ki is 7080 nM on D(1A) dopamine receptor [4] and 45.7 nM in test [5].
In test [2], `O=C(CCCN1CCN(CCC2CCc3ccccc3C2=O)CC1)c1ccc(F)cc1` (stereo unspecified) showed a pA2 of 7.35. Also, the Ki was 1350 nM at D(1A) dopamine receptor [6] and 72.4 nM in test [5].
As for `COc1ccccc1N1CCN(CC2CC(=O)c3ccccc32)CC1.Cl` (stereo unspecified), the ED50 in the test on Mus musculus [1] and in the test with Mus musculus [3] was over 8 mg/kg throughout. In addition, the pA2 in test [2] is recorded as 6.21. In addition, the Ki on D(1A) dopamine receptor [4] is 3720 nM; in test [5], 891 nM.
As to `O=C(CCCN1CCN(CCC2Cc3ccccc3C2=O)CC1)c1ccc(F)cc1` (stereo unspecified), in test [2], the pA2 is listed as 7.3. Moreover, the Ki at D(1A) dopamine receptor [6] is 1320 nM; in test [5] it was 123 nM.
`O=C(c1ccc(F)cc1)C1CCN(CCC2CCCc3ccccc3C2=O)CC1` (stereo unspecified) came in with a pA2 in test [2] of 6.75. This molecule also showed a Ki in test [5] of 13.2 nM.
As to `COc1ccccc1N1CCN(CCC2CCc3ccccc3C2=O)CC1` (stereo unspecified), the pA2 in test [2] was determined as 6.72. Further, the Ki at D(1A) dopamine receptor [4] was 1480 nM; in test [5], 40.7 nM.
For the molecule `O=C1CC(CN2CCC(C(=O)c3ccc(F)cc3)CC2)Cc2ccccc21` (stereo unspecified), the pA2 in test [2] turned out to be 7.86.
In the case of `Cl.O=C1c2ccsc2CCC1CCN1CCC(c2noc3cc(F)ccc23)CC1` (stereo unspecified), the ED50 was over 2 mg/kg in the test with Mus musculus [1] and 0.79 mg/kg with Mus musculus [3]. Moreover, the values for the Ki (in test [7]; at D(1A) dopamine receptor [6]) were 2.75 nM and 295 nM, respectively. Moreover, the pA2 in test [2] amounted to 9.87.
As to `Cl.O=C1c2ccsc2CC1CCN1CCC(c2noc3cc(F)ccc23)CC1` (stereo unspecified), the figures for the ED50 in the test on Mus musculus [1] and in the test on Mus musculus [3] were over 20 mg/kg and 0.47 mg/kg, respectively. Also, the results for the Ki (on D(1A) dopamine receptor [4]; in test [5]) were 126 nM and 1.74 nM, respectively.
Take `O=C(O)C(=O)O.O=C(c1ccc(F)cc1)C1CCN(CCC2Cc3sccc3C2=O)CC1` (stereo unspecified): the values for the ED50 with Mus musculus [1] and in the test on Mus musculus [3] were over 16 mg/kg and 65 mg/kg, respectively. The same molecule had a pA2 in test [2] of 8.92. In addition, the inhibition constant (Ki) on D(1A) dopamine receptor [4] is 2510 nM; in test [5] it was 7.08 nM.
Take `O=C(CCCN1CCC(O)(c2ccc(Cl)cc2)CC1)c1ccc(F)cc1` [HALOPERIDOL]: the figures for the ED50 in the test with Mus musculus [1] and in the test with Mus musculus [3] were 0.67 mg/kg and 0.14 mg/kg, respectively.
The molecule `O=C(c1ccc(F)cc1)C1CCN(CCC2Cc3ccccc3C2=O)CC1` (stereo unspecified) registered a pA2 in test [2] of 8.12.
Take `Cl.O=C1CC(CN2CCC(c3noc4cc(F)ccc34)CC2)Cc2sccc21` (stereo unspecified): the ED50 was over 8 mg/kg in the test on Mus musculus [1] and 1.46 mg/kg with Mus musculus [3]. Further, in test [2], the pA2 amounted to 9.13. Moreover, the Ki was 129 nM on D(1A) dopamine receptor [6] and 4.68 nM in test [5].
As to `Cl.O=C(CCCN1CCN(CCC2CCc3sccc3C2=O)CC1)c1ccc(F)cc1` (stereo unspecified), the ED50 with Mus musculus [1] and with Mus musculus [3] was over 15 mg/kg throughout. Further, the Ki in test [7] was 288 nM; on D(1A) dopamine receptor [6], 3090 nM. The molecule further gave a pA2 in test [2] of 6.83.
Take `Cl.O=C(c1ccc(F)cc1)C1CCN(CCC2CCc3ccsc3C2=O)CC1` (stereo unspecified): the ED50 with Mus musculus [1] is over 4 mg/kg; in the test with Mus musculus [3], 1.98 mg/kg. Also, the figures for the inhibitory constant (Ki) (at D(1A) dopamine receptor [6]; in test [5]) were 562 nM and 11.2 nM, respectively.
As to `COc1ccccc1N1CCN(CCC2CCc3sccc3C2=O)CC1.Cl` (stereo unspecified), the ED50 with Mus musculus [1] and in the test with Mus musculus [3] was over 8 mg/kg in each case. Further, in test [2], the pA2 turned out to be 6.95. Besides, the Ki on D(1A) dopamine receptor [6] was 5370 nM; in test [5] it was 145 nM.
Regarding `Cl.O=C1c2sccc2CCC1CCN1CCC(c2noc3cc(F)ccc23)CC1` (stereo unspecified), the ED50 in the test with Mus musculus [1] is over 2 mg/kg; in the test with Mus musculus [3], 0.5 mg/kg. The Ki is 135 nM at D(1A) dopamine receptor [6] and 6.76 nM in test [5].
As for `Cl.O=C(c1ccc(F)cc1)C1CCN(CCC2CCc3sccc3C2=O)CC1` (stereo unspecified), the ED50 in the test on Mus musculus [1] was over 4 mg/kg; in the test on Mus musculus [3], 2.03 mg/kg. In test [2], the pA2 was 9.02. For the same molecule, the Ki on D(1A) dopamine receptor [4] was 1380 nM; in test [5], 1.45 nM.
As to `O=C(CCCN1CCN(CCC2Cc3sccc3C2=O)CC1)c1ccc(F)cc1` (stereo unspecified), the ED50 in the test with Mus musculus [1] was over 15 mg/kg; in the test on Mus musculus [3] it was 3.34 mg/kg. Further, the pA2 in test [2] is 7.63. The Ki at D(1A) dopamine receptor [4] was 324 nM; in test [5], 42.7 nM.
Consider `O=C(CCCN1CCN(CC2CC(=O)c3ccccc3C2)CC1)c1ccc(F)cc1` (stereo unspecified), for which the pA2 in test [2] amounted to 7.27. Further, the Ki in test [5] is 17.8 nM.
On to `COc1ccccc1N1CCN(CC2CC(=O)c3ccsc3C2)CC1.Cl` (stereo unspecified), for which the 50% effective dose (ED50) with Mus musculus [1] and in the test with Mus musculus [3] was over 8 mg/kg each time. In test [2], this molecule registered a pA2 of 5.9. In addition, the Ki at D(1A) dopamine receptor [6] was over 10000 nM; in test [5], 1510 nM.
